# Measured values as given in ChEMBL document CHEMBL1122670, “Synthesis of previously inaccessible quinazolines and 1,4-benzodiazepines as potential anticonvulsants” (J Med Chem, 1984).
# Where “and” joins values, the source holds several entries; their conditions need not be identical. Equal values may be shown once. Calls of active or inactive are those of the source.
# Columns and labels:
# [1] = system: Mus musculus; assay: Effective dose (ED50) was determined in sc Met (pentylenetetrazole) seizure threshold test; I = Inactive.; format: functional, organism-based
# In short: (§1)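 ADD Program screen in mice. Doses of 30, 100, 300 and 600 mg/kg were given, four animals per dose, with tests at 30 min and at 4 h. sc Met endpoint: no threshold seizure (single clonic spasm of 5 s) after an sc convulsant dose 99 of pentylenetetrazol. Rotorod assessed acute neurotoxicity. ED50/TD50 were estimated graphically; Litchfield-Wilcoxon 95% confidence limits were added for selected cases.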
# [2] = system: Mus musculus; assay: Evaluated for seizure threshold test at a dose 25 mg/kg &MMT is the maximal metrazole threshold to tonic flexion; I = Inactive.; format: functional, organism-based; parameters: dose 25 mg/kg
# In short: (§2)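 0.5% pentylenetetrazol (with 0.9% NaCl and 0.001% heparin) was infused into a lateral tail vein at 6.31 μL/s. Time to 3 s of persistent clonus (MST) or hindlimb tonic flexion (MMT) was converted to mg/kg infused. Tested at 0.5 h (some at 4 h or 1 h). Results are % change from controls, by Student's t test.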
# [3] = system: Mus musculus; assay: Evaluated for seizure threshold test at a dose 25 mg/kg &MST is the metrazole seizure threshold to persistent clonus; I = Inactive.; format: functional, organism-based; parameters: dose 25 mg/kg; in short: as §2
# [4] = species on record: Mus musculus; assay: Compound was determined in rotarod test and expressed as TD50; I = Inactive.; format: ADME, organism-based; settings: in vivo; in short: as §1
# [5] = molecular target: GABA-A receptor; anion channel; assay: Binding affinity for umolar GABA-A central benzodiazepine receptor; format: protein-complex assay, Mus musculus
# [6] = system: Mus musculus; assay: Effective dose (ED50) was determined in sc Met (pentylenetetrazole) seizure threshold test; format: functional; in short: as §1
# [7] = system: Mus musculus; assay: Evaluated for seizure threshold test at a dose 0.2 mg/kg &MMT is the maximal metrazole threshold to tonic flexion.; format: functional
# In short: (§3)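 At 0.5 h (some at 1 or 4 h), 0.5% pentylenetetrazol in 0.9% NaCl with 0.001% heparin was infused into the tail vein at 6.31 μL/s. Time to 3 s persistent clonus (MST) or tonic flexion (MMT) was converted to mg/kg, reported as % change vs controls, Student's t test.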
# [8] = system: Mus musculus; assay: Evaluated for seizure threshold test at a dose 0.2 mg/kg &MST is the metrazole seizure threshold to persistent clonus; format: functional; in short: as §3
# [9] = system: Mus musculus; assay: Evaluated for seizure threshold test at a dose 1 mg/kg &MMT is the maximal metrazole threshold to tonic flexion.; format: functional; in short: as §3
# [10] = system: Mus musculus; assay: Evaluated for seizure threshold test at a dose 1 mg/kg &MST is the metrazole seizure threshold to persistent clonus; format: functional; in short: as §3
# [11] = system: Mus musculus; assay: Evaluated for seizure threshold test at a dose 39 mg/kg & MMT is the maximal metrazole threshold to tonic flexion.; format: functional; in short: as §3
# [12] = system: Mus musculus; assay: Evaluated for seizure threshold test at a dose 49 mg/kg & MST is the metrazole seizure threshold to persistent clonus; format: functional; in short: as §3
# [13] = system: Mus musculus; assay: Evaluated for seizure threshold test at a dose 100 mg/kg & MMT is the maximal metrazole threshold to tonic flexion.; format: functional; in short: as §3
# [14] = system: Mus musculus; assay: Evaluated for seizure threshold test at a dose 100 mg/kg & MST is the metrazole seizure threshold to persistent clonus; format: functional; in short: as §3
# [15] = system: Mus musculus; assay: In vivo inhibition of Benzodiazepine (BDZ) binding in mice; format: functional, organism-based
# [16] = Compound was determined in rotarod test and expressed as TD50; format: ADME, organism-based; settings: mouse, in vivo
# In short: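 ADD Program screen in mice. Doses of 30, 100, 300 and 600 mg/kg were given, four animals per dose, with tests at 30 min and at 4 h. sc Met endpoint: no threshold seizure (single clonic spasm of 5 s) after an sc convulsant dose 99 of pentylenetetrazol. Rotorod assessed acute neurotoxicity.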
# [17] = system: Mus musculus; assay: Effective dose (ED50) was determined in sc Met (pentylenetetrazole) seizure threshold test; I = Inactive at all doses including 600 mg/kg; format: functional, organism-based; parameters: dose 600 mg/kg; in short: as §1
# [18] = system: Mus musculus; assay: Evaluated for seizure threshold test at a dose 25 mg/kg &MMT is the maximal metrazole threshold to tonic flexion.; format: functional; in short: as §2
# [19] = system: Mus musculus; assay: Evaluated for seizure threshold test at a dose 25 mg/kg &MST is the metrazole seizure threshold to persistent clonus; format: functional; in short: as §3
# [20] = Compound was evaluated for median lethal dose; format: ADME, organism-based; settings: mouse, in vivo
# [21] = system: Mus musculus; assay: Evaluated for seizure threshold test at a dose 100 mg/kg & MMT is the maximal metrazole threshold to tonic flexion; I - inactive; format: functional, organism-based; parameters: dose 100 mg/kg; in short: as §2
# [22] = system: GABA-A receptor; anion channel; assay: Inhibition of binding to GABA-A central benzodiazepine receptor (Inactive); format: protein-complex assay, Mus musculus
# [23] = system: Mus musculus; assay: Evaluated for seizure threshold test at a dose 300 mg/kg &MMT is the maximal metrazole threshold to tonic flexion; I = Inactive; format: functional, organism-based; parameters: dose 300 mg/kg; in short: as §3
# [24] = system: Mus musculus; assay: Evaluated for seizure threshold test at a dose 300 mg/kg &MST is the metrazole seizure threshold to persistent clonus; format: functional; in short: as §3
# [25] = system: Mus musculus; assay: Evaluated for seizure threshold test at a dose 300 mg/kg & MST is the metrazole seizure threshold to persistent clonus; I = Inactive.; format: functional, organism-based; parameters: dose 300 mg/kg; in short: as §2
# [26] = system: Mus musculus; assay: Evaluated for seizure threshold test at a dose 300 mg/kg & MMT is the maximal metrazole threshold to tonic flexion; format: functional; in short: as §2
# [27] = system: Mus musculus; assay: Evaluated for seizure threshold test at a dose 1.0 mg/kg &MST is the metrazole seizure threshold to persistent clonus; format: functional; in short: as §3
# [28] = system: Mus musculus; assay: Evaluated for seizure threshold test at a dose 1.0 mg/kg &MMT is the maximal metrazole threshold to tonic flexion.; format: functional; in short: as §3
# [29] = system: Mus musculus; assay: Evaluated for seizure threshold test at a dose 75 mg/kg &MMT is the maximal metrazole threshold to tonic flexion.; format: functional; in short: as §2
# [30] = system: Mus musculus; assay: Evaluated for seizure threshold test at a dose 75 mg/kg &MST is the metrazole seizure threshold to persistent clonus; I = Inactive.; format: functional, organism-based; parameters: dose 75 mg/kg; in short: as §2
Structure (SMILES),ED50 [1],Change [2],Change [3],TD50 [4],ED50 [6],TD50 [16],other results
Cc1cc(C(=O)c2ccccc2Cl)c(N)c(C#N)c1C,inactive,Not significant,Not significant,Not Active,–,–,–
O=C1CN=C(c2ccccc2)c2cc(Cl)ccc2N1 [NORDAZEPAM],–,–,–,–,0.28 mg/kg,–,Ki [5]: 73 µM; Change [7]: inactive; Change [8]: 48%; Change [9]: 35%; Change [10]: 70%
Cc1cc2c(c(C#N)c1C)NC=NC2C1CC1 (stereo unspecified),inactive,Not significant,Not significant,Not Active,–,–,–
Cc1cc2c(c(C#N)c1C)NC(=O)CN=C2c1ccccc1F,–,–,–,–,48.9 mg/kg,710 mg/kg,Change [11]: 30%; Change [12]: 23%; Change [13]: 50%; Change [14]: 65%; IC50 [15]: 0.01 nM
Cc1cc2c(c(C#N)c1C)NC=NC2C (stereo unspecified),–,–,–,–,–,51.5 mg/kg,ED50 [17]: inactive; Change [18]: -56%; Change [19]: -36%; LD50 [20]: 150 mg/kg
Cc1cc(C(=O)c2ccccc2)c(NC(=O)CBr)c(C#N)c1C,–,–,–,–,480 mg/kg,600 mg/kg,Change [13]: 49%; Change [21]: inactive; Change ([14]; 100 mg/kg): 70% and 37%
Cc1cc2c(C3CCCCC3)nc(O)nc2c(C#N)c1C,–,–,–,–,260 mg/kg,> 600 mg/kg,IC50 [22]: Not Active; Change [23]: inactive; Change [24]: 44%
Cc1cc(C(=O)C2CCCCC2)c(N)c(C#N)c1C,–,–,–,–,410 mg/kg,> 600 mg/kg,Change [25]: Not significant; Change [26]: 17%
CN1C(=O)CN=C(c2ccccc2)c2cc(Cl)ccc21 [DIAZEPAM],–,–,–,–,0.17 mg/kg,7.3 mg/kg,Change [7]: 15%; Change [8]: 50%; Change [27]: 60%; Change [28]: 40%
CC1N=CNc2c1cc(-c1ccccc1)c(-c1ccccc1)c2C#N (stereo unspecified),inactive,Not significant,Not significant,Not Active,–,–,–
Cc1cc2c(C)nc(O)nc2c(C#N)c1C,inactive,Not significant,Not significant,Not Active,–,–,–
Cc1cc(C(=O)c2ccccc2)c(N)c(C#N)c1C,inactive,Not significant,Not significant,Not Active,–,–,–
Cc1cc2c(c(C#N)c1C)NC(=O)CN=C2C1CC1,–,–,–,–,–,600 mg/kg,IC50 [22]: Not Active; Change [23]: inactive; Change [24]: 300%; ED50 [17]: inactive
Cc1cc2c(c(C#N)c1C)NC(=O)NC2C (stereo unspecified),–,–,–,–,–,300 mg/kg,Change [29]: -16%; Change [30]: Not significant; ED50 [17]: inactive
Cc1cc2c(-c3ccccc3F)nc(O)nc2c(C#N)c1C,inactive,Not significant,Not significant,Not Active,–,–,–
